Data as given in ChEMBL document CHEMBL3091404, “Isoquinoline derivatives as potent CRTH2 antagonists: design, synthesis and SAR” (Bioorg Med Chem, 2013).

Columns and labels:
[1] = molecular target: T1, Prostaglandin D2 receptor 2 (Homo sapiens, UniProt Q9Y5Y4); assay: Displacement of [3H]PGD2 from human CRTH2 transfected in CHO cells by liquid scintillation counting analysis; assay type: cell-based
T1 sequence (Q9Y5Y4 whole entry): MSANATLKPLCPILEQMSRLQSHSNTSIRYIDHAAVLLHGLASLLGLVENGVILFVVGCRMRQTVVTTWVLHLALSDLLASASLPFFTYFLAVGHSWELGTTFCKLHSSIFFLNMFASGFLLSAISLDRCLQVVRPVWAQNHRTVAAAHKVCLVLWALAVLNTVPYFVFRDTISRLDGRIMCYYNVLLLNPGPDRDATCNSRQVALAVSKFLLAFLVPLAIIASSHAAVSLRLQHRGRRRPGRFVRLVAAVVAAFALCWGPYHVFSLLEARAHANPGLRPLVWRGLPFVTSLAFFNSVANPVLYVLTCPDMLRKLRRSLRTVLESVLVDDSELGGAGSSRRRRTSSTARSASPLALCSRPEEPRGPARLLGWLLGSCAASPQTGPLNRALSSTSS
Summary of the method: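 Transfected cells washed and suspended in HBSS with 10 mM HEPES pH 7.3 (2 × 10⁵ cells/100 µl), incubated with 5 nM ³H-PGD₂ for 60 min on ice. Vacuum filtration through GF/C glass fiber filters, four washes with ice-cold PBS containing 0.1% BSA. IC₅₀ from ten-point half-log concentration–response curves, mean of two or more independent experiments.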

[2] = molecular target: T1, Prostaglandin D2 receptor 2; assay: Antagonist activity at human CRTH2 transfected in human KB8 cells assessed as inhibition of PGD2-induced increase in intracellular Ca2+ by fluo-4AM dye-based assay; assay type: functional, cell-based
Summary of the method: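 Cells loaded with 1 µM Fluo-4 AM for 30 min at 37 °C in the dark, washed, resuspended in HBSS with 10 mM HEPES pH 7.3 and 1 mM CaCl₂ (2 × 10⁵ cells/100 µl). Compound added with 100 nM PGD₂; [Ca²⁺]i rise read on FDSS6000. IC₅₀ from ten-point half-log concentration–response curves, mean of two or more independent experiments.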

[3] = Antagonist activity at CRTH2 in human TH2 cells assessed as inhibition of PGD2-induced chemotaxis after 1 hr by hemocytometry

Row | IC50 [1] [nM] | IC50 [2] [nM] | IC50 [3] [nM] | Compound
1 | 7.8 | > 1000 |  | N#Cc1ccc(C(=O)Nc2ccc(C(=O)c3ncc(CC(=O)O)c4ccccc34)cc2)cc1
2 |  | 43 |  | O=C(O)Cc1cnc(C(=O)c2ccc(NCc3ccc(Cl)c(Cl)c3)cc2)c2ccccc12
3 |  | 17 |  | COc1ccc(C(=O)Nc2ccc(C(=O)c3ncc(CC(=O)O)c4ccccc34)cc2)cc1
4 |  | > 1000 |  | O=C(O)Cc1cnc(C(=O)c2ccc(NC(=O)c3ccccc3Cl)cc2)c2ccccc12
5 |  | > 1000 |  | O=C(O)Cc1cnc(C(=O)c2ccc(NC(=O)c3ccncc3)cc2)c2ccccc12
6 | 322 | > 1000 |  | O=C(O)Cc1cnc(C(=O)c2ccc(NC(=O)c3cccnn3)cc2)c2ccccc12
7 |  | 4.2 |  | O=C(O)Cc1cnc(C(=O)c2ccc(NC(=O)c3cc4ccccc4[nH]3)cc2)c2ccccc12
8 |  | 13 |  | O=C(O)Cc1cnc(C(=O)c2ccc(C(=O)Nc3ccc(Cl)c(Cl)c3)cc2)c2ccccc12
9 | 400 | > 1000 |  | O=C(O)Cc1cnc(C(=O)c2ccc(NC(=O)C3CCOCC3)cc2)c2ccccc12
10 | 31 | 350 |  | O=C(O)Cc1cnc(C(=O)c2ccc(NC(=O)c3cccc4ccccc34)cc2)c2ccccc12
11 | 21 | 97 |  | O=C(O)Cc1cnc(C(=O)c2ccc(NC(=O)CC34CC5CC(CC(C5)C3)C4)cc2)c2ccccc12
12 | 12 | 130 |  | O=C(O)Cc1cnc(C(=O)c2ccc(OCCc3ccc(Cl)cc3)cc2)c2ccccc12
13 |  | 18 |  | O=C(O)Cc1cnc(C(=O)c2ccc(NC(=O)CCc3ccc(Cl)c(Cl)c3)cc2)c2ccccc12
14 | 20 | 220 |  | O=C(O)Cc1cnc(C(=O)c2ccc(NC(=O)CC3CCCCC3)cc2)c2ccccc12
15 | 9.9 | 28 |  | O=C(O)Cc1cnc(C(=O)c2ccc(NC(=O)c3ccc([N+](=O)[O-])cc3)cc2)c2ccccc12
16 |  | > 1000 |  | CC(C)(C(=O)O)c1cnc(C(=O)c2ccc(C(=O)NCCc3ccc(Cl)cc3)cc2)c2ccccc12
17 | 50 |  |  | O=C(O)Cc1cnc(C(=O)c2ccc(NC(=O)C3CC3)cc2)c2ccccc12
18 |  | 100 |  | O=C(O)COc1cnc(C(=O)c2ccc(C(=O)NCCc3ccc(Cl)cc3)cc2)c2ccccc12
19 | 18 | 14 |  | O=C(O)Cc1cnc(C(=O)c2ccc(NC(=O)c3ccc(-c4ccccc4)cc3)cc2)c2ccccc12

Row | IC50 [1] [nM] | IC50 [2] [nM] | IC50 [3] [nM] | Compound
20 | 8.2 | 38 |  | O=C(O)Cc1cnc(C(=O)c2ccc(C(=O)Nc3ccc(Cl)cc3)cc2)c2ccccc12
21 | 3.7 | 18 |  | O=C(O)Cc1cnc(C(=O)c2ccc(C(=O)NCCc3ccc(Cl)c(Cl)c3)cc2)c2ccccc12
22 | 11 | 85 |  | O=C(O)Cc1cnc(C(=O)c2ccc(OCCCc3ccc(Cl)cc3)cc2)c2ccccc12
23 | 13 | 36 |  | O=C(O)Cc1cnc(C(=O)c2ccc(NC(=O)Nc3ccc(Cl)c(Cl)c3)cc2)c2ccccc12
24 | 6.2 | 13 |  | CN(C)c1ccc(C(=O)Nc2ccc(C(=O)c3ncc(CC(=O)O)c4ccccc34)cc2)cc1
25 | 48 |  |  | O=C(O)Cc1cnc(C(=O)c2ccc(NC(=O)c3ccccn3)cc2)c2ccccc12
26 |  | 13 | 23 | O=C(O)Cc1cnc(C(=O)c2ccc(NC(=O)c3ccc(Cl)c(Cl)c3)cc2)c2ccccc12
27 |  | 9.1 |  | O=C(O)Cc1cnc(C(=O)c2ccc(NC(=O)c3ccc(Cl)cc3)cc2)c2ccccc12
28 |  | 12 |  | O=C(O)Cc1cnc(C(=O)c2ccc(C(=O)NCCc3ccc(Cl)cc3)cc2)c2ccccc12
29 |  | 9.7 |  | O=C(O)Cc1cnc(C(=O)c2ccc(NC(=O)c3cccc(Cl)c3)cc2)c2ccccc12
30 | 14 | 120 |  | O=C(O)Cc1cnc(C(=O)c2ccc(NC(=O)c3ccc(Oc4ccccc4)cc3)cc2)c2ccccc12
31 | 15 | 30 |  | O=C(O)Cc1cnc(C(=O)c2ccc(NC(=O)Cc3ccc(Cl)c(Cl)c3)cc2)c2ccccc12
32 | 67 | > 1000 |  | O=C(O)Cc1cnc(C(=O)c2ccc(NC(=O)c3cscn3)cc2)c2ccccc12
33 | 3.8 | 7.4 |  | O=C(O)Cc1cnc(C(=O)c2ccc(NC(=O)c3cc4ccccc4o3)cc2)c2ccccc12
34 |  | 10 |  | O=C(O)Cc1cnc(C(=O)c2ccc(NC(=O)c3ccc4ccccc4c3)cc2)c2ccccc12
35 | 11 | 8.7 |  | O=C(O)Cc1cnc(C(=O)c2ccc(NC(=O)c3ccc(OC(F)(F)F)cc3)cc2)c2ccccc12
36 | 6.7 | 5.2 |  | O=C(O)Cc1cnc(C(=O)c2ccc(NC(=O)OCc3ccc(Cl)c(Cl)c3)cc2)c2ccccc12
37 | 5.2 | 18 |  | Cc1ccc(C(=O)Nc2ccc(C(=O)c3ncc(CC(=O)O)c4ccccc34)cc2)cc1
38 |  | 270 |  | O=C(O)Cc1cnc(C(=O)c2ccc(NC(=O)C3CCCCC3)cc2)c2ccccc12
